This note sets out measurements from ChEMBL document CHEMBL4145652, “Chemoenzymatic Synthesis and Pharmacological Characterization of Functionalized Aspartate Analogues As Novel Excitatory Amino Acid Transporter Inhibitors” (J Med Chem, 2018).

Activity calls are given as the source filed them. The rule behind the calls is not given here.

Assay type in all cases: cell-based
In assay [1] the target is T1, Excitatory amino acid transporter 2 (Homo sapiens, UniProt P43004). Put plainly: Inhibition of human EAAT2 expressed in HEK293 cells assessed as reduction in EC80 L-glutamate-induced response at 300 uM pre-incubated before L-glutamate addition by fluorescence-based FLIPR membrane potential blue assay. Put shortly:
(§1)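 Stably transfected HEK293 cells expressing human EAAT1, EAAT2 or EAAT3, plated the day before on poly-D-lysine-coated plates. Cells were loaded with FMP dye (0.5 mg/mL) in NaCl/KCl/HEPES/glucose buffer, pH 7.4, for 30 min at 37 °C, with test compound at 300 μM present. L-Glu at its EC80 for each transporter was then added. Emission at 565 nm (excitation 525 nm) was read up to 90 s. Three independent experiments in triplicate.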

In assay [2] the target is T2, Excitatory amino acid transporter 3 (Homo sapiens) (UniProt P43005).
T2 sequence (whole entry): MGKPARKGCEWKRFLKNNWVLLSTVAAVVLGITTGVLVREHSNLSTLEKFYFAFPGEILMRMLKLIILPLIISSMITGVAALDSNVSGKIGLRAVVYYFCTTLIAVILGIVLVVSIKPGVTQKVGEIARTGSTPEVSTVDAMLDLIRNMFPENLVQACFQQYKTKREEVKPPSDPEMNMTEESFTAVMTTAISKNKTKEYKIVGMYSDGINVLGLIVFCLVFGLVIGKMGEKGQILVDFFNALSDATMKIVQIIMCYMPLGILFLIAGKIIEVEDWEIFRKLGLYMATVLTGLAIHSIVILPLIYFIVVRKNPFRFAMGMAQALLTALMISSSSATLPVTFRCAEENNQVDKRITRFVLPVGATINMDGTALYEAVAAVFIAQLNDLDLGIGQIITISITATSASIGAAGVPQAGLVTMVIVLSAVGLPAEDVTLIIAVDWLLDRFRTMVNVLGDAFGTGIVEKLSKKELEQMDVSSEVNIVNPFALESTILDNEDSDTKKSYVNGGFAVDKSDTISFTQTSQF
Put plainly: Substrate activity at human EAAT3 expressed in HEK293 cells assessed as increase in fluorescence level at 300 uM incubated for 30 mins by fluorescence-based FLIPR membrane potential blue assay. Put shortly: (§2)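 Human EAAT1-, EAAT2- or EAAT3-HEK293 cells were loaded with FMP dye (0.5 mg/mL) in Na+-containing HEPES buffer, pH 7.4, for 30 min at 37 °C. Test compound was then added alone to an assay concentration of 300 μM. Fluorescence (ex 525/em 565 nm) was recorded before addition and up to 90 s after. Three independent experiments in triplicate.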

For assay [3], the target named is T3, Excitatory amino acid transporter 1 (Homo sapiens, UniProt P43003). In words: Inhibition of human EAAT1 expressed in HEK293 cells assessed as reduction in [3H]-D-Asp uptake incubated for 4 mins by scintillation counting method. Put shortly: (§3)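 HEK293 cells stably expressing human EAAT1, EAAT2 or EAAT3 were plated 16–24 h before the assay. Cells were washed and incubated with 100 nM [3H]-D-Asp plus graded compound concentrations in HBSS/20 mM HEPES/CaCl2/MgCl2, pH 7.4, for 4 min at 37 °C. Uptake was in the linear range at this time. Cells were washed ice-cold and counted by scintillation. IC50 came from a Hill-equation fit. Three or four independent assays in duplicate.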

Assay [4] has as its target T4, Excitatory amino acid transporter 4 (Rattus norvegicus, UniProt O35921).
T4 sequence (O35921 whole entry): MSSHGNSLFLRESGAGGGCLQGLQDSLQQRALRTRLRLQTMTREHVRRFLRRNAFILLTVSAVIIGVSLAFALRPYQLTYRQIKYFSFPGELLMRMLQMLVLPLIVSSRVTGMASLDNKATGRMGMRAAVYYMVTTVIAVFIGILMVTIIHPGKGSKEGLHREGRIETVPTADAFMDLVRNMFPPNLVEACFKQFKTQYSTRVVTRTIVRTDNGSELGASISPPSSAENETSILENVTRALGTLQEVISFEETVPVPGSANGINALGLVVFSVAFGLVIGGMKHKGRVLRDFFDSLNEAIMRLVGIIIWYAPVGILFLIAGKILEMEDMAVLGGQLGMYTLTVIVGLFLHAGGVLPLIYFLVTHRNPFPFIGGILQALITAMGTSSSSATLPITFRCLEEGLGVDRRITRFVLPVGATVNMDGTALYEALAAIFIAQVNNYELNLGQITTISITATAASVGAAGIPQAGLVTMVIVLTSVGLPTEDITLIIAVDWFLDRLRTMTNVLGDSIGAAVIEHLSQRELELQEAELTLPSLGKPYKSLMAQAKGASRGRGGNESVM
In words: Inhibition of rat EAAT4 expressed in tsA201 cells assessed as reduction in [3H]-D-Asp uptake incubated for 4 mins by scintillation counting method. The following applies: read-out: IC50. Put shortly:
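Rat EAAT4 stably expressed in tsA201 cells, induced with 1 μg/mL tetracycline during overnight plating. [3H]-D-Asp (100 nM) uptake with graded compound concentrations ran for 4 min at 37 °C in HEPES-buffered HBSS, pH 7.4. Uptake was linear at this time. Nonspecific uptake was defined by 3 mM L-Glu. Read-out by scintillation counting. IC50 came from a Hill-equation fit. Three or four independent assays in duplicate.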

Assay [5] deals with T1, Excitatory amino acid transporter 2. Put plainly: Inhibition of human EAAT2 expressed in HEK293 cells assessed as reduction in EC80 L-glutamate-induced response at 300 uM co-applied with L-glutamate addition by fluorescence-based FLIPR membrane potential blue assay.
Assay [6] has as its target T3, Excitatory amino acid transporter 1. In words: Substrate activity at human EAAT1 expressed in HEK293 cells assessed as increase in fluorescence level at 300 uM incubated for 30 mins by fluorescence-based FLIPR membrane potential blue assay. Summed up: as §2
Assay [7] deals with T2, Excitatory amino acid transporter 3 (Homo sapiens). Put plainly: Inhibition of human EAAT3 expressed in HEK293 cells assessed as reduction in EC80 L-glutamate-induced response at 300 uM pre-incubated before L-glutamate addition by fluorescence-based FLIPR membrane potential blue assay. Put shortly: as §1
Assay [8] addresses T1, Excitatory amino acid transporter 2. In words: Substrate activity at human EAAT2 expressed in HEK293 cells assessed as increase in fluorescence level at 300 uM incubated for 30 mins by fluorescence-based FLIPR membrane potential blue assay. Summed up: as §2
The target of assay [9] is T3, Excitatory amino acid transporter 1. In words: Inhibition of human EAAT1 expressed in HEK293 cells assessed as reduction in EC80 L-glutamate-induced response at 300 uM pre-incubated before L-glutamate addition by fluorescence-based FLIPR membrane potential blue assay. Summed up:
as §1

The target in assay [10] is T5, Excitatory amino acid transporter 3 (Homo sapiens, UniProt P43005).
T5 sequence (P43005 whole entry): T2 sequence (whole entry)
Put plainly: Inhibition of human EAAT3 expressed in HEK293 cells assessed as reduction in [3H]-D-Asp uptake incubated for 4 mins by scintillation counting method. Put shortly: as §3

Assay [11] has as its target T1, Excitatory amino acid transporter 2. Put plainly: Inhibition of human EAAT2 expressed in HEK293 cells assessed as reduction in [3H]-D-Asp uptake incubated for 4 mins by scintillation counting method. The note with it: read-out: IC50. Put shortly:
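HEK293 cells stably expressing human EAAT1, EAAT2 or EAAT3 were plated 16–24 h before the assay. Cells were washed and incubated with 100 nM [3H]-D-Asp plus graded compound concentrations in HBSS/20 mM HEPES/CaCl2/MgCl2, pH 7.4, for 4 min at 37 °C. Uptake was in the linear range at this time. Nonspecific uptake was defined with 3 mM L-Glu. Cells were washed ice-cold and counted by scintillation. IC50 came from a Hill-equation fit. Three or four independent assays in duplicate.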

The target of assay [12] is T2, Excitatory amino acid transporter 3 (Homo sapiens). In words: Potency index, ratio of IC50 for WAY-213613 to IC50 for test compound for inhibition of human EAAT3 expressed in HEK293 cells assessed as reduction in [3H]-D-Asp uptake incubated for 4 mins by scintillation counting method.
Assay [13] deals with T3, Excitatory amino acid transporter 1. Put plainly: Potency index, ratio of IC50 for DL-TBOA to IC50 for test compound for inhibition of human EAAT1 expressed in HEK293 cells assessed as reduction in [3H]-D-Asp uptake incubated for 4 mins by scintillation counting method. Summed up:
(§4)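 Stable HEK293 lines expressing human transporter, plated on poly-D-lysine 16–24 h before assay. Washed cells were given HBSS/20 mM HEPES/1 mM CaCl2/1 mM MgCl2, pH 7.4, with 100 nM [3H]-D-Asp plus graded inhibitor for 4 min at 37 °C. Nonspecific uptake was taken with 3 mM L-Glu. IC50 came from a Hill fit; index = DL-TBOA IC50 ÷ test IC50. Three or four independent runs in duplicate.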

Assay [14] addresses T6, Excitatory amino acid transporter 4 (Rattus norvegicus) (UniProt O35921).
T6 sequence (whole entry): T4 sequence (O35921 whole entry)
In words: Potency index, ratio of IC50 for DL-TBOA to IC50 for test compound for inhibition of rat EAAT4 expressed in tsA201 cells assessed as reduction in [3H]-D-Asp uptake incubated for 4 mins by scintillation counting method. Put shortly:
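Stable rat EAAT4 tsA201 line induced with 1 µg/mL tetracycline on plating, 16–24 h before assay. Uptake used 100 nM [3H]-D-Asp with graded inhibitor in HEPES-buffered HBSS, pH 7.4, for 4 min at 37 °C. 3 mM L-Glu defined nonspecific uptake. Scintillation counts were Hill-fitted for IC50; index = DL-TBOA IC50 ÷ test IC50. Three or four independent runs in duplicate.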

Assay [15] concerns the target T1, Excitatory amino acid transporter 2. In words: Potency index, ratio of IC50 for DL-TBOA to IC50 for test compound for inhibition of human EAAT2 expressed in HEK293 cells assessed as reduction in [3H]-D-Asp uptake incubated for 4 mins by scintillation counting method. Put shortly: as §4
Assay [16] deals with T3, Excitatory amino acid transporter 1. Put plainly: Potency index, ratio of IC50 for WAY-213613 to IC50 for test compound for inhibition of human EAAT1 expressed in HEK293 cells assessed as reduction in [3H]-D-Asp uptake incubated for 4 mins by scintillation counting method.
Assay [17] concerns the target T6, Excitatory amino acid transporter 4 (Rattus norvegicus). Put plainly: Potency index, ratio of IC50 for WAY-213613 to IC50 for test compound for inhibition of rat EAAT4 expressed in tsA201 cells assessed as reduction in [3H]-D-Asp uptake incubated for 4 mins by scintillation counting method.
The target of assay [18] is T1, Excitatory amino acid transporter 2. In words: Potency index, ratio of IC50 for WAY-213613 to IC50 for test compound for inhibition of human EAAT2 expressed in HEK293 cells assessed as reduction in [3H]-D-Asp uptake incubated for 4 mins by scintillation counting method.
Assay [19] addresses T2, Excitatory amino acid transporter 3 (Homo sapiens). In words: Potency index, ratio of IC50 for DL-TBOA to IC50 for test compound for inhibition of human EAAT3 expressed in HEK293 cells assessed as reduction in [3H]-D-Asp uptake incubated for 4 mins by scintillation counting method. Put shortly: as §4

T1 sequence (P43004 whole entry): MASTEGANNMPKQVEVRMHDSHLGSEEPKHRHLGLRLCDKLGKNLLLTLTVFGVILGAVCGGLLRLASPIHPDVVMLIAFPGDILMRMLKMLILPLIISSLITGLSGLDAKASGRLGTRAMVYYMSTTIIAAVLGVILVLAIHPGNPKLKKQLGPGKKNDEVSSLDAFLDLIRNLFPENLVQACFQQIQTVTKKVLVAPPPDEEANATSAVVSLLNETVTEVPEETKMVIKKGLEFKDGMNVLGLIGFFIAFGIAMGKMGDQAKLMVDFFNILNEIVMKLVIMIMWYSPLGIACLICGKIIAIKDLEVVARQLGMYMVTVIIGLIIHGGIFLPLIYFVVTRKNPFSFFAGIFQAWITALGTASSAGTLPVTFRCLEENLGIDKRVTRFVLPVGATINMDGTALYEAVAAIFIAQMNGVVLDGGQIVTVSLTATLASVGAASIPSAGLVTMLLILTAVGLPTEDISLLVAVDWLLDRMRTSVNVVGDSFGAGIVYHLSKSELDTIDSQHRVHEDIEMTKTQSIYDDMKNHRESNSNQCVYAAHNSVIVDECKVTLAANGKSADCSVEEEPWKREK
T3 sequence (P43003 whole entry): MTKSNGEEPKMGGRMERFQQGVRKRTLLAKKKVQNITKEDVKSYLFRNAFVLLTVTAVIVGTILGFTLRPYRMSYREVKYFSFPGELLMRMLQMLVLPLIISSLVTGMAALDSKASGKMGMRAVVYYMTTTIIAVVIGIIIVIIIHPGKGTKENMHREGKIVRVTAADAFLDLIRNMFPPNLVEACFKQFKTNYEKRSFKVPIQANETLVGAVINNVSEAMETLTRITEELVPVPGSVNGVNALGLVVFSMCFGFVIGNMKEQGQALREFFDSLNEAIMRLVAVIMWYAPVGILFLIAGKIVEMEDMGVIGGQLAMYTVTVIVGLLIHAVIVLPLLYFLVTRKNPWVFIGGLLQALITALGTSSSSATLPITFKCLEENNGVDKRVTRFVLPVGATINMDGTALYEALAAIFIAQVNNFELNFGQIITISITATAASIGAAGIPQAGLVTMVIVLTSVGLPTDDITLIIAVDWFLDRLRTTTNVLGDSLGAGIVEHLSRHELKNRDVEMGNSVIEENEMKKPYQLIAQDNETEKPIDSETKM

A word on the IC50: it is the midpoint of a concentration-inhibition curve. In the case of `N[C@H](C(=O)O)[C@H](OCC1CCCCC1)C(=O)O`, the inhibition result in assay [1], in assay [5], in assay [7] and in assay [9] was “Active” in each case. The result in assay [2], in [6] and in assay [8] was inactive. Moreover, the IC50 in assay [3] came out at 0.62 µM; in assay [4], 1.6 µM; in assay [10], 2.6 µM; in assay [11], 0.49 µM.

In the case of `N[C@H](C(=O)O)[C@H](OCc1ccco1)C(=O)O`, the inhibition result in [1], in assay [5], in assay [7] and in [9] was “Active” throughout. The result in assay [2], in [6] and in assay [8] was inactive. Moreover, the concentration for half-maximal inhibition (IC50) was found to be 3 µM in assay [3], 7.8 µM in [4], 1.6 µM in assay [10] and 0.83 µM in assay [11].

For the compound `N[C@H](C(=O)O)[C@H](OCc1ccoc1)C(=O)O`, the inhibition result in [1], in [5], in assay [7] and in assay [9] was “Active” in each case. The result in [2], in assay [6] and in [8] was inactive. Further, the IC50 in assay [3] came to 1.3 µM; in assay [4] it was 3.1 µM; in assay [10], 1.2 µM; in assay [11] it was 0.76 µM.

Turning to `N[C@H](C(=O)O)[C@H](OCc1ccccc1)C(=O)Nc1ccc(Oc2cc(F)c(F)cc2Br)cc1`, the IC50 is 0.011 µM in assay [3], 0.14 µM in assay [4], 0.094 µM in [10] and 0.036 µM in assay [11]. Further, the Ratio IC50 was 20 in assay [12]; 190 in assay [13]; 16 in [14]; 53 in assay [15]; 78 in [16]; 11 in assay [17]. Besides, the figures for the Ratio IC50 in assay [18] and in [19] were 2 and 40, respectively.

Take `N[C@H](C(=O)O)[C@H](OCC1CCCCCC1)C(=O)O`: the inhibition result in assay [1], in assay [5], in [7] and in [9] was “Active” throughout. Besides, the result in assay [2], in [6] and in assay [8] was inactive. The IC50 turned out to be 2.2 µM in assay [3], 7.8 µM in [4], 11 µM in assay [10] and 2.4 µM in [11].
